{"data": "Experimental data from different studies", "target": "Serine/threonine-protein kinase NLK (NLK, Homo sapiens, UniProt Q9UBE8)", "One construct used (Q9UBE8 1-527)": "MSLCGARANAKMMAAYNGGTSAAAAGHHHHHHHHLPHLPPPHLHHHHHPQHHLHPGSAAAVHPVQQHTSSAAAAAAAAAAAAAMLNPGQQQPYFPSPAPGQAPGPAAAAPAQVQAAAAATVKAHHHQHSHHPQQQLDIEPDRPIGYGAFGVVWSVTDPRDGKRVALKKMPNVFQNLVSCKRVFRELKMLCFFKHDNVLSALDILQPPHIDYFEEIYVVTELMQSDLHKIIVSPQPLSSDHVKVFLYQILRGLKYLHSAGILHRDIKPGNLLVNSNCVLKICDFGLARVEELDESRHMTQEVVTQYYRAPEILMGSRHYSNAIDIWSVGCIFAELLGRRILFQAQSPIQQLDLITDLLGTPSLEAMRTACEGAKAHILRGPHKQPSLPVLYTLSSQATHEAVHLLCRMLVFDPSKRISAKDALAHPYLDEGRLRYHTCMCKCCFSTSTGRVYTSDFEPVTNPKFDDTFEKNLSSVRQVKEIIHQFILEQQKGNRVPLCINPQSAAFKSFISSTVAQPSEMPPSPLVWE", "note": "Compare with care: the assays were run in different laboratories."}
{"SMILES": "N[C@@H]1CCN(c2nccc(-c3cnn4ncccc34)n2)C1", "effect on": "binding", "tested at": "1 µM", "remaining binding": "100%"}
{"SMILES": "CNC(=O)c1ccc(Nc2ncc(C(F)(F)F)c(NCc3nccnc3N(C)S(C)(=O)=O)n2)cc1", "effect on": "cell-free assay", "technique": "competition with immobilised ligand", "tested at": "0.1 µM", "remaining binding": "100%"}
{"SMILES": "FC(F)(F)Oc1cccc(-c2cnc3ccc(-c4ccncc4)nn23)c1", "effect on": "cell-free assay", "technique": "competition with immobilised ligand", "tested at": "5 µM", "remaining binding": "85%"}
{"SMILES": "O=C(c1ccc(Nc2ncc(Cl)c(-c3cc4ccccc4s3)n2)cc1)N1CCC(N2CCCC2)CC1", "effect on": "binding", "technique": "competition with immobilised ligand", "tested at": "1 µM", "remaining binding": "72%"}
{"SMILES": "O=C1CCc2cc(Nc3cc(OC4CCOCC4)c([N+](=O)[O-])cc3Cl)ccc2N1", "effect on": "cell-free assay", "technique": "competition with immobilised ligand", "tested at": "1 µM", "remaining binding": "100%"}
{"SMILES": "c1cnn2ncc(-c3ccnc(N4CCC45COC5)n3)c2c1", "effect on": "binding", "tested at": "1 µM", "remaining binding": "87%"}
{"SMILES": "O=C(NCCCN1CCOCC1)c1ccc(Nc2nccc(-c3cc4ccccc4s3)n2)cc1", "effect on": "binding", "technique": "competition with immobilised ligand", "tested at": "1 µM", "remaining binding": "94%"}
{"SMILES": "C[C@@H](c1ccc(-n2cnc3c(N)ncnc32)cc1)N1CCc2nn(C)c(Cc3ccccc3)c2C1=O", "effect on": "binding", "technique": "competition with immobilised ligand", "tested at": "0.1 µM", "remaining binding": "80%"}
{"SMILES": "COc1cnc(Nc2cccc(S(N)(=O)=O)c2)nc1N1CCN(c2ccccc2)C(=O)C1", "effect on": "binding", "technique": "competition with immobilised ligand", "tested at": "1 µM", "remaining binding": "100%"}
{"SMILES": "C[C@@H]1CCN(c2nccc(-c3cnn4ncccc34)n2)C1", "effect on": "binding", "tested at": "1 µM", "remaining binding": "70%"}
{"SMILES": "C[C@H](c1cccc(C#N)c1)n1cc(Cl)cc(C(N)=O)c1=N", "effect on": "cell-free assay", "technique": "competition with immobilised ligand", "tested at": "1 µM", "remaining binding": "44%"}
{"SMILES": "CC1CCCN1c1nccc(-c2cnn3ncccc23)n1 (stereo not shown)", "effect on": "binding", "tested at": "1 µM", "remaining binding": "78%"}
{"SMILES": "COc1ccc2c(c1)O[C@@H](c1ccc(OC)c(OC)c1)C[C@H]2NC(=O)C1(c2ccc3c(c2)OC(F)(F)O3)CC1", "effect on": "cell-free assay", "technique": "competition with immobilised ligand", "tested at": "1 µM", "remaining binding": "100%"}
{"SMILES": "COc1ccnn2ncc(-c3ccnc(N(C)C)n3)c12", "effect on": "binding", "tested at": "1 µM", "remaining binding": "87%"}
{"SMILES": "CS(=O)(=O)NCC[C@H](NC(=O)c1cncc2c1cnn2-c1ccc(F)cc1)c1ccnc(S(C)(=O)=O)c1", "effect on": "cell-free assay", "technique": "competition with immobilised ligand", "tested at": "1 µM", "remaining binding": "100%"}
{"SMILES": "O=C(NCC1CCOCC1)c1n[nH]cc1NC(=O)c1c(F)cccc1F", "effect on": "binding", "technique": "competition with immobilised ligand", "tested at": "1 µM", "remaining binding": "85%"}
{"SMILES": "CN(C)c1nccc(-c2cnn3ncccc23)n1", "effect on": "binding", "tested at": "1 µM", "remaining binding": "100%"}
{"SMILES": "O=C(NCCCN1CCOCC1)c1ccc(Nc2ncc(Cl)c(-c3ccc(Cl)s3)n2)cc1", "effect on": "binding", "technique": "competition with immobilised ligand", "tested at": "1 µM", "remaining binding": "100%"}
{"SMILES": "CN(C)c1ncnc(-c2ccc3nc(Nc4cc(CN5CCN(C(=O)CC(F)(F)F)CC5)ccn4)[nH]c3c2)c1Cl", "effect on": "cell-free assay", "technique": "competition with immobilised ligand", "tested at": "1 µM", "remaining binding": "88%"}
{"SMILES": "CN(c1nccc(-c2cnn3ncccc23)n1)C1CC1", "effect on": "binding", "tested at": "1 µM", "remaining binding": "77%"}
{"SMILES": "c1cncc(-c2cccc(Nc3nccc(NC4CCCCC4)n3)c2)c1", "effect on": "binding", "technique": "competition with immobilised ligand", "tested at": "10 µM", "remaining binding": "67%"}
{"SMILES": "Nc1ncc2c(n1)-c1c([nH]c3ccc(C#CC4CC4)cc13)CCCC2", "effect on": "binding", "technique": "competition with immobilised ligand", "tested at": "1 µM", "remaining binding": "85%"}
